The values below come from PubChem BioAssay AID504383 (The Scripps Research Institute Molecular Screening Center, 2011).

Out of some 2,500 compounds screened, about 1,200 (48%) were called active. The set was probably picked from earlier hits. This is one part of the list. Values without a mark were called inactive.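 How the source made its calls: active means mean activation above the low control average plus 3 SD, as set in the primary screen (cut at about 12% in these data); inactive means the rest.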

The target in this assay is Troponin I, cardiac muscle (Homo sapiens) + Troponin T, cardiac muscle (Homo sapiens) + Troponin C, slow skeletal and cardiac muscles (Homo sapiens) (UniProt P19429+P45379+P63316). Put plainly: calcium sensitizers of cardiac thin filaments – biochemical, IANBD-TnC fluorescence, triplicate, confirmation (AID 504383).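 Further: 0% = DMSO at 0.472 mM calcium and 100% = DMSO at 2.9 mM calcium.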 To be noted: IANBD-labeled cardiac RTF, Ca2+ sensitivity fluorescence; at 7.2 µM; stronger effect = higher value; scaled from EC20 to saturating calcium; tested at EC20 calcium, 0.472 mM. The procedure, abridged:
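Assay system: labelled regulated thin filament protein complex; schedule: 15 min compound incubation with filaments at 25 °C; benchmarks: low control EC20 calcium, high control EC100 calcium; reagent: Ca2+ 0.472 mM, EC20 level; doses: one dose, 7.2 µM nominal; evaluation: fluorescence gain scaled between EC20 and EC100 calcium controls; signal: filament fluorescence intensity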
As for `O=C1c2cccc3c(O)ccc(c23)C(=O)N1Cc1ccccc1`, the activation is 33.7% (active).
The result for `CCOc1ccc(Cn2nnc(C(=O)NCCc3ccccc3)c2N)cc1` reads 821% (active).
Take `CCOC(=O)Cn1c(=NC(=O)c2cc(-c3cccs3)nc3ccccc23)sc2cc(S(N)(=O)=O)ccc21`: the activation was 1.79%.
In the case of `COc1cccc(N=C2NC(=O)/C(=C/c3cc([N+](=O)[O-])ccc3O)S2)c1`, the activation is 9.82%.
The result for `Brc1ccc(C2=CC(c3ccco3)n3ncnc3N2)cc1` (centres undefined) reads 7.55%.
The result for `CC1(C)CCN2CCC(C)(C)c3c(O)ccc1c32` reads 42.4% (active); that for `CCCN1C(=O)/C(=C/c2ccc(N3CCCC3)c(C)c2)NC1=S`, 8.1%.
On to `O=C(O)C1=C[C@H](c2ccccc2)C[C@H](OCc2ccc(CO)cc2)O1`, for which the activation was 1.76%.
`Nc1ccc2c3c(cccc13)CC2`: the activation was 6.56%.
The result for `O=C(CC1CCCC1)N1CCN(S(=O)(=O)c2ccccc2)CC1` reads 3.96%.
`CCc1ccc(C(=O)NNc2ccccc2F)cc1`: the activation was 7.76%.
The result for `COc1ccc(OC)c2[nH]c(=O)c(CCNS(=O)(=O)c3ccc(Cl)cc3)cc12` reads 1.64%; that for `Cc1ccc(SCC(=O)c2sc(-c3ccccc3)nc2C)cc1`, 35.4% (active); that for `CC(C)=CCC/C(C)=C/Cc1c(O)ccc(C(=O)/C=C/c2ccc(O)cc2)c1O`, 563% (active).
Regarding `CC1(C)CC(=O)C2=C(C1)OC(N)=C(C#N)C21CCN(Cc2ccccc2)CC1`, the activation is 12.4% (active).
`CCOC(=O)Cc1csc(NC(=O)c2sc3nc4cc(C)ccc4cc3c2N)n1`: the activation was 71.2% (active).
As to `COc1cc(C(=O)Oc2ccccc2/C=N/NC(=O)c2ccc(Cl)cc2)cc(OC)c1OC`, the activation was 61.8% (active).
Regarding `Nc1nnnn1/N=C/c1cc(Cl)cc(Cl)c1O`, the activation was 11%.
With `COCCNC(=O)/C(C#N)=C/c1ccc(N2CCOCC2)o1`, the activation was 9.29%.
The result for `O=C(Nc1ccccc1C(=O)N/N=C/c1ccco1)c1ccc(F)cc1` reads 10.3%; that for `COc1cc(C(=O)Nc2ccc(Cl)c(C(F)(F)F)c2)cc(OC)c1OC`, 9.75%.
Consider `N#CC1=C(N)OC2=C(CC/C2=C\c2ccccc2)C1c1ccccc1` (centres undefined), for which the activation was 36.3% (active).
The result for `C/C(=N/NC(=O)CNC(=O)Cc1ccccc1)c1ccco1` reads 5.62%.
As for `CCCCN1C(=O)/C(=C/C=C2/CC(C)(C)CN2C)SC1=S`, the activation was 2.58%.
On to `Cc1cc(C)c2c(SC(C)C)nc(N)nc2n1`, for which the activation was 18.3% (active).
For the compound `CN(C)c1ccc(C=C2SC(=S)NC2=O)cc1`, the activation was 11.7% (active).
Turning to `CCCN1C(=O)/C(=C\C=C2\N(CC)c3ccccc3C2(C)C)SC1=S`, the activation was 10.1%.
For `Oc1cccc(Nc2nc(O)c(/C=C3\C=Nc4ccccc43)s2)c1`, the activation was 127% (active).
For the compound `Cc1cc(C(=O)COc2cccc3cccnc23)c(C)n1C`, the activation was 60.1% (active).
On to `Cc1ccc2nc(/C(C#N)=C/c3ccc(-c4ccccc4C(=O)O)o3)[nH]c2c1`, for which the activation is 12.9% (active).
The result for `O=C(NCCN1CCOCC1)c1ccccc1N1C(=O)[C@@H]2Cc3c([nH]c4ccccc34)C(c3ccc(F)cc3)N2C1=O` (some centres undefined) reads 4.51%; that for `Cc1nnc(SCC(=O)NC(C)(C)C)n1C1CCCCC1`, 45% (active).
The result for `COC(=O)C1=C(CSc2nc3c(cc2C#N)CN(C)CC3)OC(N)=C(C#N)C1c1ccc(F)cc1` (centres undefined) reads -0.37%; that for `COc1ccc(C(=O)/C=C/c2ccc(N(C)C)cc2)c(OC)c1`, 7.89%.
On to `COc1ccc(C2=NN(C(=O)COC(=O)c3ccc(NC(=O)CC#N)cc3)C(c3ccco3)C2)cc1` (centres undefined), for which the activation was 14.7% (active).
`O=C(O)c1cccc([N+](=O)[O-])c1C(=O)Nc1cccc2ccccc12`: the activation is 14.4% (active).
The result for `O=C(NCCCN1CCCC1=O)c1cccc(S(=O)(=O)Nc2ccc(Br)cc2)c1` reads 10%; that for `O=C(NN1C(=O)/C(=C/c2ccc(O)cc2)SC1=S)c1cccc(O)c1`, 12.5% (active).
For the compound `CCN(CC)c1ccc(/C=C(/C#N)C(=O)NCc2ccccc2)o1`, the activation is 3.76%.
As for `COc1ccc(-n2nc3c(N4CCC(C(=O)N5CCC(C)CC5)CC4)nnc(C)c3c2C)cc1`, the activation is 2.83%.
For the compound `Cc1ncn(C23CC4CC(CC(C4)C2)C3)n1`, the activation is 4.82%.
The result for `CN1CCS/C1=C\C=C1/SC(=S)N(CC(=O)O)C1=O` reads 12.1% (active).
The result for `CC(C)OC(=O)CC(=O)CSc1nc(-c2ccc(F)cc2)cc(-c2ccccc2)c1C#N` reads 38.9% (active); that for `COc1cc(N2CCCC2)c(OC)cc1/C=C(/C#N)c1ccc(Br)cc1`, 12.2% (active); that for `COc1cc(/C=N/NC(=O)c2cc(-c3ccccc3Cl)nc3ccccc23)cc(OC)c1O`, 15.8% (active).
The result for `O=C(NC(=S)NCCN1CCOCC1)c1ccc(F)cc1` reads 72.6% (active); that for `O=C(Cc1nc2ccccc2[nH]c1=O)c1ccccc1`, 8.29%.
`NC(=O)c1c[nH]c2ccccc12`: the activation is 717% (active).
The result for `COc1ccc2c3c(cccc13)C(=O)CC2` reads 18.7% (active).
As for `COC(=O)CCC(=O)OC1(C)C(=O)C2=CN(Cc3ccc(OC)cc3)C(c3ccc(OC)cc3)=CC2=C(Br)C1=O` (centres undefined), the activation is 6%.
The result for `O=C(CCN1C(=O)/C(=C/c2ccccc2)SC1=S)NNC(=O)c1cccnc1` reads 6.78%; that for `Cc1ccc(N=Nc2c(O)[nH]c3ccc(F)cc23)cc1`, 20.6% (active).
The result for `CCOC(=O)C1(Cc2cccc(OC)c2)CCCN(Cc2nccn2CC)C1` (centres undefined) reads 6.61%.
The result for `CCOC(=O)c1c(-c2ccc(C)cc2)csc1NC(=O)/C(C#N)=C/c1ccc(O)c(OC)c1` reads 4.04%; that for `CN1/C(=C\C(=O)c2ccco2)C(C)(C)c2ccccc21`, 7.09%; that for `CCOC(=O)C(C#N)C(c1cccnc1)c1c(C)[nH][nH]c1=O` (centres undefined), 5.64%.
`COCCn1c(-c2ccc(C)cc2)nc2oc3cc(OC)ccc3c(=O)c2c1=O`: the activation is 10.7%.
The result for `CC1=CC(=C(C#N)c2nc3ccccc3s2)C=C(C)N1c1ccc(F)cc1` reads 74.2% (active); that for `O=C(O)c1cc(Cl)ccc1-c1ccc(/C=C/c2cc(C(F)(F)F)[nH]c(=O)n2)o1`, 56.3% (active); that for `Nc1c(C(=O)Nc2ccccc2F)sc2nc(Cc3ccccc3)cc(C(F)(F)F)c12`, 7.05%.
The result for `CCc1cc(C(=O)Nc2ccc(OC)nc2)sc1C` reads 4.99%; that for `CCN1C(=O)/C(=C/C=C2/SCCN2C)SC1=S`, 42.9% (active).
As for `COc1ccc(C(=O)O)cc1S(=O)(=O)NCCc1ccccn1`, the activation was 5.17%.
Regarding `CCN(CC)c1ccc(/C=C(\C#N)C(N)=S)cc1`, the activation is 45.5% (active).
Take `C=C(C)c1sc(-c2ccc(Cl)cc2)nc1C`: the activation is 1.76%.
The result for `CCOc1ccc(NC(=O)c2cccc(OC(=S)N3CCOCC3)c2)cc1` reads 3.8%; that for `C=CCOc1ccccc1CNc1cccc(F)c1`, 7.46%; that for `N#C/C(=C/c1ccc(N2CCCCC2)o1)C(=O)NCCc1c[nH]c2ccccc12`, 40.9% (active).
For `O=C(C[n+]1cccc2ccccc21)c1ccccc1`, the activation is 10.7%.
As for `CCOc1cc(N2CCOCC2)c(OCC)cc1NC(=O)CCS(=O)(=O)c1ccc(Cl)cc1`, the activation is 72% (active).
Regarding `CCN(CC)c1ccc2cc(-c3nc(-c4cc5ccccc5oc4=O)cs3)c(=O)oc2c1`, the activation is 12% (active).
The result for `COc1ccc(CCNc2cc(C)[nH]c(=O)c2)cc1OC` reads 5.18%; that for `COc1ccc(/C=C2\Oc3cc(OCC(=O)N4CCC(C(=O)O)CC4)ccc3C2=O)c(OC)c1`, 249% (active); that for `C=COc1ccc(N2C(=O)c3ccccc3OC2C)cc1` (centres undefined), 32.1% (active).
For the compound `COCCNC(=O)c1c(CS(=O)(=O)c2ccccc2)noc1C(=O)NCc1ccccc1`, the activation is -1.16%.
`CC(=O)N1C(=O)C(=C2C=C(C)OC(C)=C2)c2ccccc21`: the activation is 62.7% (active).
Turning to `CN1CCN(CCNC(=O)Nc2ccc(Cl)cc2)CC1`, the activation was 13.4% (active).
The result for `O=C(Nn1cnnc1)c1cc([N+](=O)[O-])cc([N+](=O)[O-])c1` reads 11.3%; that for `Cc1cccc(NC2=Nc3ccccc3N3C2=Nc2c(c(C)nn2-c2ccccc2)C3c2ccc(O)c(O)c2)c1` (centres undefined), 362% (active); that for `S=c1[nH]nc(-c2ccc(Cl)cc2)n1-c1ccc2c(c1)OCCO2`, 136% (active).
On to `N#Cc1c(N)oc(-c2ccccc2)c1-c1ccccc1`, for which the activation is 23.9% (active).
As to `C[C@@H](NC(=O)c1ncn(C)c1C(=O)N[C@H](C)c1ccccc1)c1ccccc1`, the activation is 2.64%.
The result for `CCOc1ccc2nc3cc(NCc4ccc(OC)cc4)ccc3c(N)c2c1` reads 4.24%.
In the case of `CCOc1ccc2ccccc2c1CNCCN1CCOCC1`, the activation is 27% (active).
The result for `Nc1ccc2c3c(cccc13)C(=O)N(c1ccccc1)C2=O` reads 10.9%.
The result for `O=C(O)CCC(=O)Nc1cc(C(F)(F)F)cc(C(F)(F)F)c1` reads 30.5% (active).
Take `Cc1cccc(NC(=O)Cn2cnc3ccc(S(=O)(=O)N4CCC(C)CC4)cc3c2=O)n1`: the activation was 8.56%.
`COc1ccc(C)cc1NC(=O)C12CCC(C)(C(=O)O1)C2(C)C` (centres undefined): the activation is 26.8% (active).
As to `Cc1cc(S(=O)(=O)Cc2noc(-c3c(C)noc3C)n2)c(C)cc1Cl`, the activation is 5.06%.
The result for `Cc1ccc(C)c(C(=O)CSc2n[nH]c(C(C)C)n2)c1` reads 128% (active).
The result for `COC(=O)[C@H](C)NC(=O)c1cc2c(cn1)[nH]c1ccccc12` reads 10.7%; that for `O=C(c1ccccc1C(=O)N1CCN(c2ccccc2)CC1)N1CCN(c2ccccc2)CC1`, 0.49%.
Regarding `COc1ccccc1/C=C/C=C1\Oc2c(ccc(O)c2CN2CCN(CCO)CC2)C1=O`, the activation was 41.9% (active).
As to `N#CC(C#N)=C1C=C2C=C(N3CCOCC3)CCC2CC1` (centres undefined), the activation is -1.16%.
